# Test results taken from publication PMC4182178 (Oncogene, 2014).
# Like-named read-outs stand apart in the source and are kept apart here.
# Assays:
# [1] = tested on: MDA-MB-468 tumor xenografts; test: Human breast cancer cell line xenograft assay, tumor growth; assay type: in vivo, nude mice; conditions: 15 mg/Kg body weight/day IP, 21 days; p < 0.05
# MC1 = test: Mammosphere assay, patient-derived xenograft cells; assay type: cell-based, human; conditions: read-out: IC50 Mammosphere assay, Mean ± SEM, n ≥ 2
# Outline: (§1)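 Patient-derived breast tumors serially grown in SCID/Beige mouse fat pad were excised, minced, collagenase-digested, mesh-filtered and suspended as single cells in MEGM+. Cells were plated in serum-free, growth-factor-enriched medium in low-attachment plates ± test compound (0/0.1/0.3/1/3/10/100 μM), fed twice weekly, and counted by automated colony counter after 5–12 days. Percent of untreated colony number was fitted for IC50.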
# [2] = molecular target: glutathione S-transferase pi 1 (GSTP1); conditions: read-out: IC50 for GSTP1 inhibition; cited from earlier work
# GFP+ SUM159PT cells = assay type: cell-based; conditions: PL 3 and 10 μM
# Outline: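 SUM159PT cells carrying a lentiviral Stat3-GFP reporter (GFP driven by four M67 repeats) were grown as xenografts in pre-cleared mammary glands of SCID/Beige mice. Excised tumors were digested to single cells and FACS-sorted into GFP+ and GFP− populations. Mammosphere formation efficiency was then assayed in MEGM+ without or with test compound.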
# MCF 10A = test: Anchorage independent growth; assay type: cell-based
# ZR-75-1 = test: Anchorage independent growth; assay type: cell-based
# Stat3 phosphorylation [3] = test: Phosphoflow assay, G-CSF stimulated Stat3 phosphorylation in Kasumi-1 cells; assay type: cell-based; conditions: read-out: IC50 G-CSF stimulated Stat3 phosphorylation, Mean ± SEM, n ≥ 2, G-CSF 10 ng/ml 15′
# cleaved caspase 3 = test: Cleaved caspase 3 in MDA-MB-468 cells; assay type: cell-based, human; conditions: PL 30μM, 12 hrs
# Outline: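 MDA-MB-468 cells were exposed to 30 μM test compound and sampled over 15 min to 24 h. Cleaved caspase 3 and GAPDH were measured in whole protein by Luminex bead immunoassay. GAPDH-normalized active caspase 3 was expressed as a percentage of the pre-treatment value.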
# MDA-MB-468 cells = test: Anchorage independent growth; assay type: cell-based, human
# MDA-MB-453 = test: Anchorage independent growth; assay type: cell-based
# MCF-12A = test: Anchorage independent growth; assay type: cell-based
# Hs 578T cells = test: Anchorage independent growth; assay type: cell-based, human; conditions: read-out: IC50 Anchorage independent growth (MTT), Mean ± SEM, n ≥ 2
# Outline: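 Cells grown in triplicate in ultra-low-attachment 96-well plates in complete DMEM ± test compound (0/0.1/0.3/1/3/10/100 μM) for 48–72 hrs. Viable cells were quantitated by MTT. Relative % viability was calculated as treated ÷ untreated × 100 and plotted against log concentration. IC50 was derived from ≥2 replicate experiments.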
# MEF/GFP-Stat3α cells = test: Anchorage-independent colony growth and MTT viability of MEF/GFP-Stat3α cells; assay type: cell-based; conditions: 3μM of PL
# Outline: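 Stat3−/− MEFs stably expressing GFP-Stat3α were grown under anchorage-independent conditions with increasing doses of test compound, then photographed. Mean colony number from duplicate wells was taken as a percentage of DMSO-treated cells. Viability by MTT was also expressed relative to DMSO-treated cells. IC50 values were fitted against log concentration.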
# MCF-7 = test: Anchorage independent growth; assay type: cell-based, human
# T-47D = test: Anchorage independent growth; assay type: cell-based, human
# Stat3 phosphorylation [4] = test: Constitutive Stat3 phosphorylation in breast cancer cell lines; assay type: cell-based, human; conditions: for IC50: read-out: IC50 Constitutive Stat3 phosphorylation, Mean ± SEM, n ≥ 2
# Stat3-regulated genes [5] = test: Quantitative RT-PCR of Stat3-regulated genes in MDA-MB-468 cells; assay type: cell-based, human; conditions: 30 μM, 6–8 hr
# BCM-2665 = test: Mammosphere assay, patient-derived xenograft cells; assay type: cell-based, human; conditions: read-out: IC50 Mammosphere assay, Mean ± SEM, n ≥ 2
# Outline: as §1
# Toxicity in mice = assay type: in vivo; conditions: up to a dose of 30 mg/Kg/day for 14 days
# Sum159PT = test: Anchorage independent growth; assay type: cell-based
# MDA-MB-231 cells = test: Anchorage independent growth; assay type: cell-based, human
# Stat3-regulated genes [6] = test: mRNA of Stat3-regulated genes in MDA-MB 468 xenograft tumors; assay type: in vivo, nude mice; conditions: 15 mg/Kg; vs vehicle; p<0.05; listed as PL
# Outline: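 mRNA levels of Stat3-regulated genes were measured by Q-RT-PCR in excised tumors from nude mice bearing subcutaneous MDA-MB-468 xenografts. Mice had been treated i.p. with test compound 15 mg/Kg in DMSO or with vehicle, 5 days/week for 3 weeks. Values were normalized to β-actin and compared against vehicle-treated tumors.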
# GFP-Stat3α = GFP-Stat3α (Homo sapiens, UniProt P40763); assay type: cell-based
# Sequence of GFP-Stat3α (P40763 whole entry): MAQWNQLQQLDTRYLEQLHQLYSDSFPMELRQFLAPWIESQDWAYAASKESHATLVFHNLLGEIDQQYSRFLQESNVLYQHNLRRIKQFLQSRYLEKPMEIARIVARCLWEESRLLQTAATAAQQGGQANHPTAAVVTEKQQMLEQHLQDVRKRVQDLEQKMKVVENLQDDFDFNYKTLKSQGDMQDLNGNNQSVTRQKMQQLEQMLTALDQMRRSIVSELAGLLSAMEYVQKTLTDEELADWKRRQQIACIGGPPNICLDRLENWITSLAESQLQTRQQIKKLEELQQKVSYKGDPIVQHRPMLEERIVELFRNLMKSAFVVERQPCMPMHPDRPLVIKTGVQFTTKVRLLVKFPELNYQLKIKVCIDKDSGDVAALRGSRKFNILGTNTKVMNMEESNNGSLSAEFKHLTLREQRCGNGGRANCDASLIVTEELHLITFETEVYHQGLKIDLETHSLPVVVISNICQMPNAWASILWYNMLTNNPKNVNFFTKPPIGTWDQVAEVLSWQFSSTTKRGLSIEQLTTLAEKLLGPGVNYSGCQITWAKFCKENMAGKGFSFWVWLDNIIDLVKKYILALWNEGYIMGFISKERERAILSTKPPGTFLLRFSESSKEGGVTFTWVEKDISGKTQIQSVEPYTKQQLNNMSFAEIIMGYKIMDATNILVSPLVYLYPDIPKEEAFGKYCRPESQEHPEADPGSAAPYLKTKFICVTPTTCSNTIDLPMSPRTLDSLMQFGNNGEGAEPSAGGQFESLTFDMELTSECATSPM
# [7] = read-out: Anchorage independent Growth IC50, 80 hrs, no sensitivity taken as 100 μM
# [8] = read-out: Anchorage Independent Growth IC50, 16 hrs
# [9] = read-out: Anchorage independent Growth IC50, 80 hrs
smiles,measurement,setting,value
"COc1cc(/C=C/C(=O)N2CCC=CC2=O)cc(OC)c1OC [Piperlongumine, piperlongumine]",reduction of tumor weight,[1],> 50%
same,IC50,MC1,4.2 ± 2.3 µM
same,IC50,[2],~100 µM
same,mammosphere formation by GFP+ cells,GFP+ SUM159PT cells,completely inhibited
same,IC50,"MCF 10A; read-out: Anchorage Independent Growth IC50, 16 hrs, no sensitivity taken as 100 μM",> 100 µM
same,IC50,MCF 10A; [7],> 100 µM
same,IC50,ZR-75-1; [8],80.6 µM
same,IC50,ZR-75-1; [9],0.8 µM
same,IC50,Stat3 phosphorylation [3],3.7 ± 1.7 µM
same,increase of caspase 3 cleavage compared to earlier time points,cleaved caspase 3,~ 12 fold
same,IC50,"MDA-MB-468 cells; read-out: Anchorage Independent Growth IC50, 16 hrs, MDA-MB-468",2.8 µM
same,IC50,"MDA-MB-468 cells; read-out: Anchorage independent Growth IC50, 80 hrs, MDA-MB-468",0.9 µM
same,IC50,"MDA-MB-468 cells; read-out: IC50 Anchorage independent growth (MTT), MDA-MB 468, Mean ± SEM, n ≥ 2",4.6 ± 4.8 µM
same,IC50,MDA-MB-453; [8],15.5 µM
same,IC50,MDA-MB-453; [9],1.7 µM
same,IC50,MCF-12A; [8],16.2 µM
same,IC50,MCF-12A; [7],> 100 µM
same,IC50,Hs 578T cells,0.2 ± 0.1 µM
same,spheroid colony formation,MEF/GFP-Stat3α cells,completely abrogating
same,IC50,MCF-7; [8],7 µM
same,IC50,MCF-7; [9],3.6 µM
same,IC50,T-47D; [8],42 µM
same,IC50,T-47D; [9],0.3 µM
same,"effect on levels of total Stat3 or pStat1, pStat5 and total Stat1","Stat3 phosphorylation [4]; MDA-MB-231 and MDA-MB-468 (pStat1, pStat5, total Stat1 in MDA-MB-468)",without substantially affecting
same,reduction of pStat3 levels at 15 min,"Stat3 phosphorylation [4]; MDA-MB-468, PL 30 μM",> 50%
same,time of maximal reduction of pStat3,"Stat3 phosphorylation [4]; MDA-MB-468, PL 30 μM",≤ 30 min
same,pStat3 levels in the GFP+ cells,"Stat3 phosphorylation [4]; Sum159PT xenograft-derived GFP+ cells, increasing doses of PL",decreased
same,IC50,Stat3 phosphorylation [4]; MDA-MB 231,0.4 ± 0.5 µM
same,IC50,Stat3 phosphorylation [4]; MDA-MB 468,2.8 ± 2.1 µM
same,increase of FAS (CD95) mRNA,Stat3-regulated genes [5],two fold
same,IC50,BCM-2665,0.1 µM
same,toxicity in mice,Toxicity in mice,non-toxic
same,IC50,Sum159PT; [8],12.9 µM
same,IC50,Sum159PT; [9],0.8 µM
same,IC50,"MDA-MB-231 cells; read-out: Anchorage Independent Growth IC50, 16 hrs, MDA-MB-231",9.2 µM
same,IC50,"MDA-MB-231 cells; read-out: Anchorage independent Growth IC50, 80 hrs, MDA-MB-231",0.3 µM
same,IC50,"MDA-MB-231 cells; read-out: IC50 Anchorage independent growth (MTT), MDA-MB 231, Mean ± SEM, n ≥ 2",1.2 ± 1.8 µM
same,reduction of β-actin-normalized BcL-xL mRNA in tumors,Stat3-regulated genes [6],~ 50%
same,reduction of β-actin-normalized Survivin mRNA in tumors,Stat3-regulated genes [6],~ 50%
"O=C1C=CC(=O)c2c1ccc1c2ccc2ccccc21 [chrysene 1,4 quinone]",IC50,GFP-Stat3α,10 µM
